Assay: Toxicity liver stage against HepG2, at 10uM
Assay type: cell-based
Set-up: test concentration 10 uM, cell line HepG2-A16-CD81EGFP
Settings: human, HepG2-A16-CD81EGFP cells; read-out: INHIBITION
Method in brief: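 Uninfected HepG2-A16-CD81EGFP cells, 3 × 10^3 per well, 1536-well, plated on prespotted compound at 10 μM final, parasite-free screening media added to match infected plates; puromycin 10 μM positive, DMSO 0.5% negative; run in parallel with 48 h PbLuc assay at 37 °C, 5% CO2; viability by CellTiter-Glo luminescence, normalized to controls.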

| Structure (SMILES) | cytotoxicity at 10 µM [%] |
| --- | --- |
| O=C1c2cccnc2OC(CN2CCOCC2)CN1Cc1cccs1 (stereo not given) | -3.35 |
| COc1ccc(CN2CC(O)CN(C(=O)OCC(C)C)CC2=O)cc1 (stereo not given) | -7.34 |
| Cc1cc(C)n2c(CCCNS(=O)(=O)c3ccc(F)cc3)nnc2n1 | 2.38 |
| O=C(c1ccc(Cl)s1)N1CC(c2nc(-c3ccc[nH]c3=O)no2)C1 | -1.26 |
| CN1CCN([C@@H]2CCN(C(N)=O)[C@H]2Cc2ccccc2)CC1 | 2.41 |
| CCO[C@@H]1CC[C@H]2[C@H]1OCCN2S(=O)(=O)c1cn(C)cn1 | 5.59 |
| O=C1CC2(CCN(c3nncs3)C2)CN1c1cncnc1 (stereo not given) | -0.376 |
| Cc1nnc(N2C[C@H](C(=O)NCc3ccco3)[C@@H]3CCO[C@@H]3C2)s1 | 8.5 |
| Cc1ccc(C(=O)N2C[C@@H]3COC[C@]3(COCc3cccnc3)C2)cn1 | 0.719 |
| Cc1ccc(N2N=C(C(=O)NCC3CC3)S(=O)(=O)c3cccnc32)cc1 | 6.72 |
| O=C(Cn1nc(Br)nc1Br)N1CCOCC1 | -1.14 |
| O=C1CC(N2CCN(c3ccccc3O)CC2)C(=O)N1Cc1cccs1 (stereo not given) | -0.872 |
| COCCNC(=O)Cn1cc2c(n1)c(C)nn2C | 4.6 |
| CN(C)C(=O)CN1CCC(c2c(C(N)=O)sc3ncccc23)C1 (stereo not given) | 8.42 |
| CC(NC(=O)C(C)(C)C)c1cc(O)nc(-c2cccnc2)n1 (stereo not given) | 6.5 |
| Cn1ccnc1C(O)c1ccccc1N1CCN(Cc2cccs2)CC1 (stereo not given) | 5.03 |
| CS(=O)(=O)c1cc(Cl)cnc1C1CCN(C(=O)C2CC2)CC1 | 8.21 |
| Cc1ncsc1CN1CCOC(C)(C(N)=O)C1 (stereo not given) | 0.267 |
| C[C@@H]1CN(c2nc(O)cc(Cc3ccccc3F)n2)C[C@H](C)O1 | 5.31 |
| CC(C)(C)c1ccc2c(c1)CCN2C(=O)c1[nH]c(=O)[nH]c(=O)c1N | 7.22 |
| Brc1cnc(NCCCOCC2CCOCC2)nc1 | 16.8 |
| Cc1ccccc1C(O)CNC(=O)Cc1ccc(F)cc1 (stereo not given) | 5.8 |

| Structure (SMILES) | cytotoxicity at 10 µM [%] |
| --- | --- |
| COCCN(Cc1noc(-c2ccc(OC)cc2)n1)C1CC1 | 5.69 |
| CCn1ccnc1CN1CCCN(C(=O)c2cncnc2C)CC1 | 5.65 |
| CCn1c(=O)n(CCC(=O)N(C)Cc2ccc(C)o2)c2ccccc21 | -2.42 |
| Cn1c(CO)nnc1SCc1c(F)cccc1Br | -41.2 |
| COc1ccc(CNC(=O)CN2CCc3ccccc32)cc1 | 10.5 |
| COCCC(C)NC(=O)N1CCC(n2ccc(C(F)(F)F)n2)CC1 (stereo not given) | -3.9 |
| CCSc1cc(C(=O)NCC(C)(C)N(C)C)ccn1 | -13.4 |
| CCOc1cncc(N(C)CC(=O)NC)n1 | 2.16 |
| CC(C)c1nc(CSc2nnc(Cn3cncn3)o2)cs1 | 3.19 |
| O=C(CCc1ccco1)Nc1ccc(Br)cn1 | 81.2 |
| Cc1cc(CSc2nc(=O)ccn2C(C)C)no1 | 14.9 |
| CCn1cc(CNCCNc2ncc(Cl)cc2Cl)cn1 | -4.27 |
| CC(C(=O)Nc1cc(F)ccc1F)N1CCN(Cc2ncc[nH]2)CC1 (stereo not given) | -15.8 |
| CC(C)(C)OC(=O)N1CSC[C@@H]1C(=O)NCc1ccc(C#N)cc1 | 11.6 |
| Cc1cc2ncc(C(C)NCc3cccnc3)c(C)n2n1 (stereo not given) | -0.0764 |
| CN1CCCC(N(C)S(=O)(=O)c2cccc3ncccc23)C1 (stereo not given) | -6.46 |
| Cc1ccc(-c2noc(C(C)(C)NS(C)(=O)=O)n2)cc1F | 2.77 |
| c1ccc2[nH]c(C3CCN(Cc4noc(C5CC5)n4)CC3)cc2c1 | 7.67 |
| CCn1nc(C)cc1C(=O)N1C[C@@H]2C[C@@H](c3nc(C)cs3)O[C@@H]2C1 | 3.39 |
| CCn1c(Cn2cncn2)nnc1C1CCN(C2CCOCC2)CC1 | 9.23 |
| Clc1ccc(-n2cnnc2CCCN2CCOCC2)cc1 | 5.52 |
| NC(=O)c1cnc2n1CCN(C(=O)c1ccc(Cn3cccc3)cc1)C2 | -1.5 |

| Structure (SMILES) | cytotoxicity at 10 µM [%] |
| --- | --- |
| COCC(=O)N1CCCN(C(=O)C2Cc3ccccc3CN2C)CC1 (stereo not given) | 4.28 |
| CC(=O)N1CCCn2nc(CNS(=O)(=O)N3CCC(C)CC3)cc2C1 | 9.91 |
| CNC(=O)Cc1ccc(-n2ccnc2-c2cccc(C(=O)O)c2)cc1 | -7.9 |
| CC(C)c1cc(CN(C)C(=O)CN2CCCCC2=O)no1 | 8.01 |
| CN(C)Cc1nc(C(=O)N2CCCC(COc3ccc(F)cc3)C2)cs1 (stereo not given) | -6.09 |
| O=C(O)[C@@H]1CN(C(=O)c2ccc3nccnc3c2)C[C@H]1c1ccncc1 | -11.3 |
| COc1cccc2c1OCC(C(=O)NCc1ncc3c(n1)CCC3)C2 (stereo not given) | -8.51 |
| CC(=O)c1cccc(OCc2cc(C(=O)N3CCCCO3)n[nH]2)c1 | 2.19 |
| CN(C)c1cnn(CC(=O)N2CCCCCC2)c(=O)c1 | -10.6 |
| CCc1cc(N(C)CCC(O)c2ccccc2)n2nccc2n1 (stereo not given) | -1.14 |
| CNc1cc(C)nc(-c2cc(NC3CCNCC3)nc3[nH]ccc23)n1 | -2.98 |
| COCCN1CCC(CN(CC2CCCO2)C(=O)Cn2cccn2)CC1 (stereo not given) | -3.79 |
| CCc1nc(N2CCC3(CCC(=O)N(Cc4ccncc4)C3)CC2)no1 | 7.1 |
| CCn1ncnc1CN1CCC(CNC(=O)c2cccc(C)n2)C1 (stereo not given) | 8.57 |
| O=C(O)c1nn(CC2CC2)c2c1CN(S(=O)(=O)c1cccnc1)CC2 | 3.16 |
| CC(C)(C)C(=O)NCCNc1cc(N2CCCC2)ncn1 | -43 |
| Cc1ccc(OCC(C)NS(C)(=O)=O)cc1C (stereo not given) | 9.98 |
| Cn1nc2c(c1NC(=O)c1ccc(C3CCCN3C3CCC3)s1)CCC2 (stereo not given) | -5.08 |
| CN(Cc1cscn1)C1CCCN(c2cccnn2)C1 (stereo not given) | -3.69 |
| Cc1cnn(CC2CCCCN2Cc2ncc(C(C)(C)C)o2)c1 (stereo not given) | -3.44 |
| CC(C)c1nn(C)c(N(C)C)c1CNC(C)c1ccccc1F (stereo not given) | -2.97 |
| Cc1ccc(CN(Cc2nc3c(cnn3C)c(=O)[nH]2)C2CC2)o1 | -1.92 |

| Structure (SMILES) | cytotoxicity at 10 µM [%] |
| --- | --- |
| N#Cc1cccc(C(=O)N2CCC(Nc3cccnn3)CC2)c1 | -5.17 |
| CC1CN(CCc2ccccn2)CCN1c1ccc2nncn2n1 (stereo not given) | -3.43 |
| Cc1ccc(CN(C)C(=O)CN2CCCC(Cn3cncn3)C2)o1 (stereo not given) | -24.4 |
| CC(C)c1n[nH]c(C2CN(C(=O)c3ncoc3C(C)C)CCO2)n1 (stereo not given) | -7.22 |
| CC(C)c1noc(C(C)N2CCN(Cc3cccnc3)CC2)n1 (stereo not given) | -5.44 |
| CC(c1cccc(Cl)c1)N(C)Cc1nc2c(cnn2C)c(=O)[nH]1 (stereo not given) | -10.5 |
| Cc1cc(C)n(CC2CCCN2C(=O)c2cccn3ccnc23)n1 (stereo not given) | -7.45 |
| CCCN(CCC)C(=O)CN(C)C1CCc2ccccc21 (stereo not given) | -6.63 |
| Cc1nc(C2CCCN2C(=O)c2csc3c2CCCC3)no1 (stereo not given) | -10.3 |
| Cc1cc(C2CCCN2C(=O)c2cc3c(s2)CCC3)no1 (stereo not given) | -11 |
| COc1cccc(C2CCCN2CCCNS(C)(=O)=O)c1 (stereo not given) | -2 |
| Cc1nc(C)n(CC2CCCCN2CC(=O)Nc2cc(C)on2)n1 (stereo not given) | 2.67 |
| CC(C)COCCCNC(=O)NCC(O)c1cccc(F)c1 (stereo not given) | -3.1 |
| COc1ncccc1CNC(=O)Nc1ccc(N(C)C)nc1 | -4.38 |
| CN1CCC/C1=N\S(=O)(=O)c1ccc(NC(=O)c2ccc(Cl)cc2)cc1 | -0.383 |
| O=C(c1cccc(CNS(=O)(=O)c2ccc(F)cc2)c1)N1CCCC1 | -8.57 |
| CCC(CC)C(=O)NCCc1ccn(-c2ccccc2)n1 | -8.8 |
| CC(Cn1cccn1)NC(=O)NCc1ccoc1 (stereo not given) | 8.59 |
| CC(C)N(Cc1cccc(Cl)c1)Cc1nc2c(cnn2C)c(=O)[nH]1 | 1.97 |
| O=C(CCc1cscn1)N1CCCC(c2ccn[nH]2)C1 (stereo not given) | -9.14 |
| Cc1ccc(CNC(=O)NCc2cccnc2N(C)C)s1 | -4.15 |
| CCc1nnc2n1CCN(C(=O)C(C)COCc1ccccc1)C2 (stereo not given) | -9.46 |

| Structure (SMILES) | cytotoxicity at 10 µM [%] |
| --- | --- |
| CC(C)c1nc(C2CCCN2Cc2ccn(C)c(=O)c2)no1 (stereo not given) | -12.2 |
| CCOc1cc(CNC(=O)N2CCC(Cc3cnn(C)c3)C2)ccn1 (stereo not given) | -8.29 |
| CC(C)c1ccc(C(O)Cn2c(=O)c(C#N)cn(C3CC3)c2=O)cc1 (stereo not given) | -11.5 |
| CCc1nc(CN2CCCN(C(=O)C(C)COC)CC2)cs1 (stereo not given) | -0.884 |
| CN(CCNC(=O)NCc1ccncc1)C1CCCC1 | -2.95 |
| Cc1cc(CN(C)C(=O)c2ccc(F)cc2Br)no1 | 0.864 |
| CNC(=O)C1(N2CCC[C@H]2C(=O)NC2CCOCC2)CCOCC1 | 0.705 |
| Cn1cc(CN2CCC(F)(F)C3(CCN(c4cccnc4)C3)C2)cn1 (stereo not given) | 3.89 |
| COCCN1C[C@@H]2[C@@H](OC)CCN(Cc3ccc(C)o3)[C@@H]2C1 | -4.42 |
| Cc1ccc(CN2CCO[C@H]3[C@@H](OCc4cccnc4)CC[C@@H]32)o1 | -0.58 |
| COc1ncccc1C(=O)N1CC[C@H]2C[C@H](c3nnc(C)[nH]3)O[C@@H]2C1 | 2.4 |
| Cc1cccc(CN2Cc3ccnn3CC(COCC3CC3)C2)n1 (stereo not given) | 2.13 |
| COCCN1CCC2(C1)c1ccccc1S(=O)(=O)N2Cc1ccccc1 (stereo not given) | 10.5 |
| CCN1CCC(N2CCC(C(=O)N(C)C)CC2)CC1 | 0.486 |
| CN(C)CC(=O)N1CCC2(CCc3cc(-c4cccnc4)ccc32)CC1 | 4.01 |
| COc1ccc(CN2CCC3(CC2)CC(c2cccnc2)CO3)cc1 (stereo not given) | -0.259 |
| Cn1cc2c(n1)C(CNCc1ccco1)OCC2 (stereo not given) | -1.54 |
| CN(Cc1ccco1)[C@@H]1CN(Cc2ccco2)[C@@H]2CCCO[C@H]12 | 1.41 |
| c1cnc(N2C[C@H]3CC[C@@H](C2)N(Cc2ccsc2)C3)nc1 | 1.2 |
| COCCN1C(=O)CCC12CCC(NCc1ccc(OC)cc1)CC2 (stereo not given) | 11.5 |
| COCC(=O)NCC1CCC(c2ccnc3ncnn23)CC1 (stereo not given) | 1.36 |
| O=C(Cn1ccc(=O)cc1)N1C[C@@H]2CC[C@H]1CN(c1ncccn1)C2 | 4.52 |
